CAL PDZ FP-1 – blocks peptide binding to the human CAL PDZ domain; purified CAL PDZ, TMR-peptide fluorescence polarization, 1 h; Q9HD26; AID 602252; inhibition, % at 24.9 µM; actives 0.92% (n = 300,000);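 active means mean inhibition of at least 30% with at least half of replicates also reaching 30%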
A3G deaminase – inhibitors of human APOBEC3G DNA deaminase | Q9HC16 | inhibition, % at 20 µM | recombinant A3G, ssDNA deamination FAM/TAMRA fluorescence | actives 0.28% (n = 330,000);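 active means inhibition of at least 40% at 20 µM, with no more than 30% in the related APOBEC3A deaminase screen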
LANA DNA inh – KSHV C-LANA DNA binding inhibition; MBP-C-LANA/FAM-LBS DNA binding, fluorescence polarization; inhibition, % at 9 µM; actives 0.078% (n = 340,000);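 active means highest replicate inhibition at or above 60% at 9 µM, even if other replicates fall short; inactive means all replicates below 60% inhibition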
APOBEC3A inh – human APOBEC3A DNA deaminase inhibition | inhibition, % at 20 µM | recombinant A3A, FAM/TAMRA ssDNA deamination fluorescence | P31941 | actives 0.41% (n = 330,000);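 active means at least 40% inhibition at 20 µM here, with at most 30% in a related deaminase screen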
Keap1-Nrf2 PPI – inhibitors of human Keap1-Nrf2 protein-protein interaction; Q14145; Keap1 Kelch-Nrf2 peptide fluorescence polarization, 1536-well; inhibition, % at 9.4 µM; actives 0.15% (n = 340,000); in the data active means inhibition above about 12%;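 further: human Keap1 Kelch domain with fluorescein labeled Nrf2 9mer peptide probe; higher means more block of Keap1 binding to Nrf2 peptide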
Target sequence (Q14145 whole entry, looked up, the tested form may be a part): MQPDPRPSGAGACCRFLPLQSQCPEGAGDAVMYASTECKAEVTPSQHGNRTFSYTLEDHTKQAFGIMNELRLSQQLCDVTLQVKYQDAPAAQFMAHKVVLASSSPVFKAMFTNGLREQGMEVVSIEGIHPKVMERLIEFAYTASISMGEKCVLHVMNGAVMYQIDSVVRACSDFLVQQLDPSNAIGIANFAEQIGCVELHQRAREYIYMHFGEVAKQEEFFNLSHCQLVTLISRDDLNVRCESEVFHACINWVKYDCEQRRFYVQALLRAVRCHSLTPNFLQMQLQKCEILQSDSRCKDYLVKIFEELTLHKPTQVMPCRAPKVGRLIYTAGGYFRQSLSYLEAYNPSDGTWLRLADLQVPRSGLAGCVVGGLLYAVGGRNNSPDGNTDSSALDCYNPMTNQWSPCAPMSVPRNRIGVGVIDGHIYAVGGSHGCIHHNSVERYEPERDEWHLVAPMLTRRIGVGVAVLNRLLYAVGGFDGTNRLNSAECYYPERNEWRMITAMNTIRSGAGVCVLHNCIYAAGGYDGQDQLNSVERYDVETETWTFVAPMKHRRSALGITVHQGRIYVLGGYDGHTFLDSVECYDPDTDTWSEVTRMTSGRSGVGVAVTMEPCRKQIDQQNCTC
CAL PDZ FP-2 – blocks peptide binding to human CAL PDZ domain | Q9HD26 | purified CAL PDZ, TMR-peptide fluorescence polarization, 1 h | inhibition, % at 20 µM | actives 0.02% (n = 330,000) | AID 504414;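 active means highest replicate inhibition of at least 40%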
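Control set: unlabelled peptide and DMSO controls / Material: purified CerCALP PDZ construct / Timing: 1 h incubation at room temperature before polarization reading / Doses: 20 µM, one dose / Detection: fluorescence polarization (mP)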
Numbers stand for hits; 0 = inactive; - = no result given. Compounds with a hit are over-represented: about 1.7% of the library has one in this group of screens.

SMILES | CAL PDZ FP-1 | A3G deaminase | LANA DNA inh | APOBEC3A inh | Keap1-Nrf2 PPI | CAL PDZ FP-2
CN(Cc1ccccc1)C(=O)C1CCN(S(=O)(=O)c2cccc3nonc23)CC1 | - | 0 | 0 | 0 | 0 | 0
O=C(CNC(=O)c1ccccc1)OCC(=O)c1ccccc1Cl | 49 | 0 | 0 | 0 | 0 | 0
CCCCNc1ccc(C(=O)OCCOCCOCCOCCOCCOCCOCCOCCOCCOC)cc1 | 0 | 0 | 0 | 0 | 0 | 0
COCCCn1c(-c2ccccc2Cl)n[nH]c1=S | 0 | 0 | 0 | 0 | 0 | -
O=C(Nc1cccc2ccccc12)c1ccccc1 | 0 | 0 | 0 | 0 | 0 | 0
CNC(=O)c1ccc(NC(=O)CC23CC4CC(CC(C4)C2)C3)cc1 | 0 | 0 | 0 | 0 | 0 | 0
CCC(C)[C@H](NC(=O)N1CCC(C)CC1)C(=O)OC (some centres undefined) | 52.5 | 0 | 0 | 0 | 0 | 0
CSc1ccccc1NC(=O)CN(C)CC(=O)Nc1ccc(S(=O)(=O)N2CCCC2)cc1 | 48.5 | 0 | 0 | 0 | 0 | 0
O=C(Cn1cnc(S(=O)(=O)N2CCCC2)c1)Nc1cccc(Br)c1 | 50 | 0 | 0 | 0 | 0 | 0
O=C(NCCN1CCN(c2ccccc2)CC1)c1cccc(Cl)c1 | 0 | 0 | 0 | 0 | 0 | 0
O=C1CN(C(=O)COc2c(F)c(F)cc(F)c2F)c2ccccc2N1 | 0 | 0 | 0 | 0 | 0 | 0
O=C1CN(C(=O)COc2ccccc2F)c2ccccc2N1 | 0 | 0 | 0 | 0 | 0 | 0
CC(O)CNCCCOc1cccc(Oc2ccccc2)c1 (centres undefined) | 111 | 0 | 0 | 0 | 0 | 134
C[N+](C)(C)CCCCCC[N+](C)(C)C | 0 | 0 | 0 | 0 | 0 | 0
CCCCCC/C(C)=C1/SC(=S)NC1=O | 0 | 0 | 0 | 0 | 0 | 0
COc1cccc(NC(=O)c2ccc3nsnc3c2)c1 | 49 | 0 | 0 | 0 | 0 | 0
CCOC(=O)COc1coc(CN2CCN(c3ccc(F)cc3)CC2)cc1=O | 41 | 0 | 0 | 0 | 0 | 0
COc1ccc(/C=C/C(=O)NCC(=O)N/N=C(/CCC(=O)O)c2ccccc2)cc1 | 32 | 0 | 0 | 0 | 0 | 0
COCC(C)n1c(C)cc(C(=O)Cn2nc(C(=O)O)c3ccccc3c2=O)c1C (centres undefined) | 37 | 0 | 0 | 0 | 0 | 0
COc1cc(C(=O)NCc2ccco2)cc(OC)c1OC | 0 | 0 | 0 | 0 | 0 | 0
CNC(=S)N1CCC(c2nc3ccccc3s2)CC1 | - | 0 | 0 | 0 | 0 | 0
O=C(CN(c1ccccc1)S(=O)(=O)c1ccccc1[N+](=O)[O-])Nc1cccnc1 | 0 | 0 | 0 | 0 | 0 | 0
CN(C)CCCNC(=S)Nc1ccc(Oc2ccccc2)cc1 | 61 | 0 | 0 | 0 | 0 | 0
COc1ccc(NC(=O)CN(C)C(=O)Cc2n[nH]c(=O)c3ccccc23)cc1 | 31.1 | 0 | 0 | 0 | 0 | 0
O=C(CCC(=O)N1CCN(Cc2ccccc2)CC1)Nc1nnc(C2CCCCC2)s1 | 0 | 0 | 0 | 0 | 0 | 0
SMILES | CAL PDZ FP-1 | A3G deaminase | LANA DNA inh | APOBEC3A inh | Keap1-Nrf2 PPI | CAL PDZ FP-2
Cc1cccc(Nc2n[nH]c(=S)s2)c1C | 0 | 0 | 0 | 0 | 0 | 0
COc1cccc(CNc2nc3ccccc3n2C)c1O | 44 | 0 | 0 | 0 | 0 | 0
Cc1ccc(S(=O)(=O)N2CCOCC2)cc1NC(=O)COC(=O)/C=C/c1ccc(F)cc1 | 0 | 0 | 0 | 0 | 0 | 0
O=C(O)CCN(Cc1ccccc1)S(=O)(=O)c1ccccc1Cl | 52 | - | 0 | - | 0 | 0
CCCCC1CCC(C(=O)N(CCOC)c2c(N)n(CC(C)C)c(=O)[nH]c2=O)CC1 (centres undefined) | 62 | 0 | 0 | 0 | 0 | 0
CCCCOC(=O)c1ccc(OC(=O)c2cccnc2)cc1 | 33.0 | 0 | 0 | 0 | 0 | 0
O=C(Cn1cccn1)c1ccccc1 | 0 | 0 | 0 | 0 | 0 | 0
COc1ccc2c(C)cc(N3CCCCCC3)nc2c1 | 0 | 0 | 0 | 0 | 0 | 0
CC(C)CC(=O)c1c[nH]c(C(=O)N2CCN(Cc3ccccc3)CC2)c1 | 80 | 0 | 0 | 0 | 0 | 0
